Source: ChEMBL document CHEMBL4033649, “Discovery of tetrahydrocarbazoles as dual pERK and pRb inhibitors” (Eur J Med Chem, 2017)

Assay: Inhibition of ERK phosphorylation in human MDA-MB-231 cells after 1 hr
Format: cell-based
Procedure, shortened: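 MDA-MB-231 cells (25,000/well) grown 24 h, serum-starved 6 h, then exposed to compound 1 h (screen at 10 μM, n=3; dose-response for IC50). Cells fixed in 3.7% formaldehyde, permeabilized with 0.1% Triton X, immunostained with phospho-p44/p42 MAPK (T202/Y204) antibody plus anti-rabbit IgG secondary; TMB colour read by absorbance.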

| IC50 (Homo sapiens, MDA-MB-231, 1 h) [µM] | IC50 [µM] | Structure (SMILES) |
| --- | --- | --- |
| 8.1 | – | O=C(NC1CCc2c([nH]c3ccccc23)C1)c1cccc(F)c1 (stereo unspecified) |
| 6.11 | – | c1ccc(CNC2CCc3c([nH]c4ccccc34)C2)cc1 (stereo unspecified) |
| 69.9 | – | O=S(=O)(NC1CCc2c([nH]c3ccccc23)C1)c1cccnc1 (stereo unspecified) |
| 7 | – | c1ccc2c3c([nH]c2c1)CC(NC1CCCCC1)CC3 (stereo unspecified) |
| 3 | – | CC1CCC(NC2CCCc3c2[nH]c2ccccc32)C1 (stereo unspecified) |
| > 100 | – | c1ccc2c3c([nH]c2c1)CC(NC1CCOCC1)CC3 (stereo unspecified) |
| 4.4 | – | Cc1ccc(CNC2CCc3c(n(C)c4ccccc34)C2)cc1 (stereo unspecified) |
| 5.52 | – | CC1CCC(NC2CCCc3c2[nH]c2ccc([N+](=O)[O-])cc32)C1 (stereo unspecified) |
| 4.6 | – | Cc1ccc(CNC2CCc3c([nH]c4ccc(C)cc34)C2)cc1 (stereo unspecified) |
| 5.5 | – | Cc1ccc2[nH]c3c(c2c1)CCC(NCc1ccccc1)C3 (stereo unspecified) |
| 9 | – | c1ccc2c3c([nH]c2c1)C(NC1CCCCC1)CCC3 (stereo unspecified) |
| 21 | – | c1ccc2c3c([nH]c2c1)CC(NC1CCCC1)CC3 (stereo unspecified) |
| 7.5 | – | O=S(=O)(NC1CCc2c([nH]c3ccccc23)C1)c1ccc(F)cc1 (stereo unspecified) |
| > 100 | – | O=S(=O)(NC1CCCc2c1[nH]c1ccccc21)c1ccc(F)cc1 (stereo unspecified) |
| 9 | – | COc1cccc(C(=O)NC2CCc3c([nH]c4ccccc34)C2)c1 (stereo unspecified) |
| 3.62 | – | Cc1ccc(CNC2CCc3c([nH]c4ccccc34)C2)cc1 (stereo unspecified) |
| 29.7 | – | O=C(NC1CCc2c([nH]c3ccccc23)C1)c1ccccc1F (stereo unspecified) |
| > 100 | – | O=S(=O)(NC1CCCc2c1[nH]c1ccccc21)c1cccnc1 (stereo unspecified) |
| 7 | – | N#Cc1ccc(S(=O)(=O)NC2CCc3c([nH]c4ccccc34)C2)cc1 (stereo unspecified) |
| – | 5.5 | Cc1ccc2[nH]c3c(c2c1)CCC(NC1CCC(C)C1)C3 (stereo unspecified) [listing 1 of 2 here] |
| > 30 | – | CC1CCC(NC2CCc3c([nH]c4ccccc34)C2)C1 (stereo unspecified) |
| 6 | – | Cc1ccc2[nH]c3c(c2c1)CCC(NC1CCC(C)C1)C3 (stereo unspecified) [listing 2 of 2 here] |
| 21 | – | c1ccc2c3c([nH]c2c1)C(NC1CCCC1)CCC3 (stereo unspecified) [listing 1 of 2 here] |
| – | 30 | c1ccc2c3c([nH]c2c1)C(NC1CCCC1)CCC3 (stereo unspecified) [listing 2 of 2 here] |
| > 100 | – | N#Cc1ccc(S(=O)(=O)NC2CCCc3c2[nH]c2ccccc32)cc1 (stereo unspecified) |
| 0.063 | – | CNC(=O)c1cc(Oc2ccc(NC(=O)Nc3ccc(Cl)c(C(F)(F)F)c3)cc2)ccn1 [SORAFENIB] |
